Experimental data reported in ChEMBL document CHEMBL1122290, “N-(substituted-phenyl)-D-glycopyranosylamines and their O-acetyl derivatives as potential modifiers of the formation of glycosaminoglycans” (1983).

Tested on: B16
Assay: In vitro compound's ability to inhibit the replication of cultured B16 melanoma cells
Type: functional
Settings: Mus musculus, read-out: ID50 (the source's name)
Summary of the method: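 B16/F10 melanoma cells, kept as monolayers at 37 °C in Eagle's MEM with Hanks' salts plus 10% fetal calf serum, were seeded from exponential growth at 1.5 to 3 × 10⁵ cells per 25-cm² flask. Compound (0.1 μM–0.1 mM) was added at seeding. After 72 h, cells were trypsinized and counted electronically. ID50 was read graphically from at least two replicate experiments.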

Row | SMILES | IC50
1 | CC(=O)OC1[C@@H](OC(C)=O)C(C)O[C@@H](Nc2ccc(C(=O)O)cc2)[C@H]1OC(C)=O (stereo partly drawn) | 20 µM
2 | CC(=O)OCC1O[C@@H](Nc2ccc(C(=O)O)cc2)[C@@H](OC(C)=O)C(OC(C)=O)[C@H]1OC(C)=O (stereo partly drawn) | 49 µM
3 | CC(=O)OC(=O)c1ccc(N[C@@H]2OC[C@@H](OC(C)=O)C(OC(C)=O)[C@@H]2OC(C)=O)cc1 (stereo partly drawn) | 25 µM
4 | O=C(O)c1ccc(N[C@@H]2OC[C@@H](O)C(O)[C@H]2O)cc1 (stereo partly drawn) | 100 µM
5 | CC(=O)OCC1O[C@@H](Nc2ccc(C(=O)OC(C)=O)cc2)[C@H](OC(C)=O)C(OC(C)=O)[C@@H]1OC(C)=O (stereo partly drawn) | 25 µM
6 | CC1O[C@@H](Nc2ccc(C(=O)O)cc2)[C@@H](O)C(O)[C@H]1O (stereo partly drawn) | 37 µM
7 | O=C(O)c1ccc(N[C@@H]2O[C@H](CO)[C@@H](O)[C@H](O)[C@H]2O)cc1 | 100 µM
8 | CC(=O)OC1[C@@H](OC(C)=O)CO[C@@H](Nc2ccc(C(=O)O)cc2)[C@@H]1OC(C)=O (stereo partly drawn) | 4 µM
9 | O=C(O)c1ccc(N[C@@H]2O[C@H](CO)[C@H](O)[C@H](O)[C@H]2O)cc1 | 30 µM
10 | O=C(O)c1ccc(N[C@@H]2OC(CO)[C@@H](O)C(O)[C@@H]2O)cc1 (stereo partly drawn) | 100 µM
11 | O=C(O)c1ccc(N[C@@H]2OC[C@@H](O)C(O)[C@@H]2O)cc1 (stereo partly drawn) | 38 µM
12 | CC(=O)OCC1O[C@@H](Nc2ccc(C(=O)O)cc2)[C@@H](OC(C)=O)C(OC(C)=O)[C@@H]1OC(C)=O (stereo partly drawn) | 18 µM
13 | O=C(O)c1ccc(N[C@@H]2O[C@H](CO)[C@@H](O)[C@H](O)[C@@H]2O)cc1 | 39 µM
